Source: ChEMBL document CHEMBL1165965, “Synthesis and structure-activity relationships of 1,2,3,4-tetrahydropyrido[2,3-b]pyrazines as potent and selective inhibitors of the anaplastic lymphoma kinase” (Bioorg Med Chem, 2010)

Legend:
[1] = target: T1, Myosin-IIIb (Homo sapiens) (UniProt Q8WXR4); test: Inhibition of MYO3B at 1 uM
T1 sequence (whole entry): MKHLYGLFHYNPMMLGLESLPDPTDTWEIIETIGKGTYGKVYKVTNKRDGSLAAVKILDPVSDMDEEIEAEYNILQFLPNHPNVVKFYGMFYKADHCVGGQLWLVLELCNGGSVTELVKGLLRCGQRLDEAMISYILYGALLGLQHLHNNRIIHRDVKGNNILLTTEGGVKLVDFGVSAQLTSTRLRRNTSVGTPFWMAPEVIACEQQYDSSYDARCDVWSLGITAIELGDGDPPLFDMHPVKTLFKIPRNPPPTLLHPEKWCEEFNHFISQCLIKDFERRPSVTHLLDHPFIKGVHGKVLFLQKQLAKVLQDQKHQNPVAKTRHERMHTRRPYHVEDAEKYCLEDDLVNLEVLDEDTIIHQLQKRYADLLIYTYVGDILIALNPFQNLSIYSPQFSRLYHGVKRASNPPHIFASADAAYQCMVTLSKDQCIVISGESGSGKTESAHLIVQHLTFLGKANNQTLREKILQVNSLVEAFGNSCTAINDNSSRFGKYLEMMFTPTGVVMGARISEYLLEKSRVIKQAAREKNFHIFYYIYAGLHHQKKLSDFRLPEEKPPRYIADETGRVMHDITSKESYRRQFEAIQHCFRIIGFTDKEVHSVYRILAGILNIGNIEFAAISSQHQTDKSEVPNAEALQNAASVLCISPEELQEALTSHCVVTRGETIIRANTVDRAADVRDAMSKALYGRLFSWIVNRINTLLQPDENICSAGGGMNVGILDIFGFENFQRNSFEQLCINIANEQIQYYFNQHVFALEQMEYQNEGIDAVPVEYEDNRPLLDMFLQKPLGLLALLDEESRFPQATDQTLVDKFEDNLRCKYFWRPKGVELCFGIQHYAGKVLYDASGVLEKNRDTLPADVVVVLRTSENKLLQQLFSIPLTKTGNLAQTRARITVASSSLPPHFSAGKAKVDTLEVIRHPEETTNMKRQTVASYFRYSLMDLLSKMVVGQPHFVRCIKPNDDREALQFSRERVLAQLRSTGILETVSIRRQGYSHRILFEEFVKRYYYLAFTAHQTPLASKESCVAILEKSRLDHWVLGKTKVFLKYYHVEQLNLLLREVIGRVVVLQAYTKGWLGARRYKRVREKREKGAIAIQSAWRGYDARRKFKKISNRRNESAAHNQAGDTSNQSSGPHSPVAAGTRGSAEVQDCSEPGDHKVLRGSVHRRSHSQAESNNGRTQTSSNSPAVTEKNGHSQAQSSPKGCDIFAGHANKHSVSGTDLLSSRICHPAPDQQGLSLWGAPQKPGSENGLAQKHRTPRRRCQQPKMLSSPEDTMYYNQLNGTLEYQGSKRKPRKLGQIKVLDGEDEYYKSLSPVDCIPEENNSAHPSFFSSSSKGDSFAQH

[2] = target: Serine/threonine-protein kinase PRP4 homolog (Homo sapiens) (UniProt Q13523); test: Inhibition of PRP4 at 1 uM
[3] = target: Mitogen-activated protein kinase kinase kinase 4 (Homo sapiens) (UniProt Q9Y6R4); test: Inhibition of MAP3K4 at 1 uM
Sequence of Mitogen-activated protein kinase kinase kinase 4 (Homo sapiens) (Q9Y6R4 whole entry): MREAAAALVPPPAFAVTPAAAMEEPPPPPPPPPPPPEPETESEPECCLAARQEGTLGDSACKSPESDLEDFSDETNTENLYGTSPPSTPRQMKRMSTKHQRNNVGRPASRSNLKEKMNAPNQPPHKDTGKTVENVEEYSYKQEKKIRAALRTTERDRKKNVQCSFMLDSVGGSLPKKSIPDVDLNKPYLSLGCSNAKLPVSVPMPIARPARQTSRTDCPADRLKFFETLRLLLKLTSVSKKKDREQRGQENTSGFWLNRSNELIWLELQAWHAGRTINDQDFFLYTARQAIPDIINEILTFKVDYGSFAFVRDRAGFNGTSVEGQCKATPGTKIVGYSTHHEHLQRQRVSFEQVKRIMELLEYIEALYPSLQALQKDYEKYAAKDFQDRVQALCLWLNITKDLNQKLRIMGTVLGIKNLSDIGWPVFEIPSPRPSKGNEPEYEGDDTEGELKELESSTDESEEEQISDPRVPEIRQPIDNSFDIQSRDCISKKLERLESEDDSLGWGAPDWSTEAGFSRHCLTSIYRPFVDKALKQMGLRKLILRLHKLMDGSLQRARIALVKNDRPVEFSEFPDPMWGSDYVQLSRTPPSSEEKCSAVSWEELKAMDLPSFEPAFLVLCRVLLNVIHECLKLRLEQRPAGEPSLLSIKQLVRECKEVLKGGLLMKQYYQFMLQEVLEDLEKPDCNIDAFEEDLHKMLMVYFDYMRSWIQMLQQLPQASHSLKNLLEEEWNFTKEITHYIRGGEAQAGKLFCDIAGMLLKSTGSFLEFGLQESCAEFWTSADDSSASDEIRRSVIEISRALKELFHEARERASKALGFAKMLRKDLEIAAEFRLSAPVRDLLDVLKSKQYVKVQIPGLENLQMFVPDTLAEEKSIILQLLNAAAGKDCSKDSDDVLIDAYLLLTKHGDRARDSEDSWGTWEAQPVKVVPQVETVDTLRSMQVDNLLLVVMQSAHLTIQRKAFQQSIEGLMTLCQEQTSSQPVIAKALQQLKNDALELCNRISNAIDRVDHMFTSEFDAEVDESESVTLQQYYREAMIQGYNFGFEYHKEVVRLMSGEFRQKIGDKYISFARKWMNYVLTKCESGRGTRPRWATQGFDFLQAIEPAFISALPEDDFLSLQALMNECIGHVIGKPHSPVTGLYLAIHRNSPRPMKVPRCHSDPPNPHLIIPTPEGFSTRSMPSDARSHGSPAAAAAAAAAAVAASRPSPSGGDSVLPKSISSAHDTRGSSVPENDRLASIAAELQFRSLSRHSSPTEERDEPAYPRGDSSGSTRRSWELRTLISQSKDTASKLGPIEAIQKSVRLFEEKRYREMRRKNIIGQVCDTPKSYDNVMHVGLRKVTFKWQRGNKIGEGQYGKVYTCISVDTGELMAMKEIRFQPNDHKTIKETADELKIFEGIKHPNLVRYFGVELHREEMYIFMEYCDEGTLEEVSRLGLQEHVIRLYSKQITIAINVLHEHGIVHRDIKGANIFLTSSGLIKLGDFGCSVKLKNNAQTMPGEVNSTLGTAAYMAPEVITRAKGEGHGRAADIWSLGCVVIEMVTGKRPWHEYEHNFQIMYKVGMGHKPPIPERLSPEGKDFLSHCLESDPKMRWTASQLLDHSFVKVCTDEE

[4] = target: Serine/threonine-protein kinase 38 (Homo sapiens) (UniProt Q15208); test: Inhibition of NDR1 at 1 uM
Sequence of Serine/threonine-protein kinase 38 (Homo sapiens) (Q15208 2-465 limits assumed): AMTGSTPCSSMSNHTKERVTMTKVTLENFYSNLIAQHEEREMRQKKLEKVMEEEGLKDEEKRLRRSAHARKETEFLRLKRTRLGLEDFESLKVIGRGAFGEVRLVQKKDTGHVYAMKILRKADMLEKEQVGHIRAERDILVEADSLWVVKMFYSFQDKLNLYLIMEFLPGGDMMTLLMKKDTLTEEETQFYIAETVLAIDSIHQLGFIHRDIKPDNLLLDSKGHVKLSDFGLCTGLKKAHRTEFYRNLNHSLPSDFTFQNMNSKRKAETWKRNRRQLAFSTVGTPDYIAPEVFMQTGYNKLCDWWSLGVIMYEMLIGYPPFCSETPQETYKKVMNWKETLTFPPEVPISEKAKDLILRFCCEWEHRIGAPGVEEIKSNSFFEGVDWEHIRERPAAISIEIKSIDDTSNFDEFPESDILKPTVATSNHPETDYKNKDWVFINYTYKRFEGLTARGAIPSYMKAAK

[5] = target: T2, cGMP-dependent protein kinase 1 (Homo sapiens) (UniProt Q13976); test: Inhibition of PRKG1 at 1 uM
T2 sequence (whole entry): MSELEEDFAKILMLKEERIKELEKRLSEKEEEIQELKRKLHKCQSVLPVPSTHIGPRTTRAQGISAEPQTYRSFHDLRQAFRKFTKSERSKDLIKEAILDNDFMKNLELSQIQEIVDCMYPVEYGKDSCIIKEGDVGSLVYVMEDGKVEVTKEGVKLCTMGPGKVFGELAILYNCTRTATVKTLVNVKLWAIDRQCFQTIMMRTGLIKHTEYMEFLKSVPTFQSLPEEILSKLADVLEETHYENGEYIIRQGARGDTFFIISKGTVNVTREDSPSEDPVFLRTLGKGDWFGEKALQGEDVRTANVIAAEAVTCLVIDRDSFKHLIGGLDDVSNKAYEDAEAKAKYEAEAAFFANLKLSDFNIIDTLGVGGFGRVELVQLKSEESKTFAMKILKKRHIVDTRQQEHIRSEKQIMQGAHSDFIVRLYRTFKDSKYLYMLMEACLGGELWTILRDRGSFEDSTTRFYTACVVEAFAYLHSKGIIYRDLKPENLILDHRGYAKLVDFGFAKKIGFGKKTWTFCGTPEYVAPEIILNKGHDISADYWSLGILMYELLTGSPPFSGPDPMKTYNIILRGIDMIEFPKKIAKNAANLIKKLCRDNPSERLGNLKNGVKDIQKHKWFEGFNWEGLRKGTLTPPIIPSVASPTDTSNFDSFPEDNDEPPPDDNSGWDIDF

[6] = target: Dual specificity protein kinase CLK4 (Homo sapiens) (UniProt Q9HAZ1); test: Inhibition of CLK4 at 1 uM
Sequence of Dual specificity protein kinase CLK4 (Homo sapiens) (Q9HAZ1 whole entry, looked up): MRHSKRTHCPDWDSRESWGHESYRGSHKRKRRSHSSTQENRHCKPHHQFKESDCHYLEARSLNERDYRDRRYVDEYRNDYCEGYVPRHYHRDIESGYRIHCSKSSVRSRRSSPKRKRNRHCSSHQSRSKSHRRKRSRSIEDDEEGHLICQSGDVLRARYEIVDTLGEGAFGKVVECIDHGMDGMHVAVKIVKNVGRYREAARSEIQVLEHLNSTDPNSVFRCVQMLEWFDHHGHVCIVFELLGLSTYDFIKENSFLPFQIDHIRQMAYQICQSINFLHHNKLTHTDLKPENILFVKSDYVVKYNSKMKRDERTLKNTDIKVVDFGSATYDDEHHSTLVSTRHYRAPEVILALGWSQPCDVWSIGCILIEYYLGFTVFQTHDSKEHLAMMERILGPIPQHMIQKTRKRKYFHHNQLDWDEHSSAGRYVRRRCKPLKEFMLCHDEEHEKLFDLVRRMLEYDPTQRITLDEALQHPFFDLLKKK
How it was run: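 Single-concentration screen using Ambit Bioscience KINOMEscan technology across a panel of 250–400 kinases. Per-kinase inhibition from this screen was summarized as S(90), the fraction of kinases inhibited by more than 90%.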

[7] = system: Phosphatidylinositol 4,5-bisphosphate 3-kinase catalytic subunit alpha isoform (Homo sapiens), P42336 [E545A]; test: Inhibition of PIK3CA E545A mutant at 1 uM
Sequence of Phosphatidylinositol 4,5-bisphosphate 3-kinase catalytic subunit alpha isoform (Homo sapiens), P42336 [E545A] (P42336 whole entry E545A, canonical isoform): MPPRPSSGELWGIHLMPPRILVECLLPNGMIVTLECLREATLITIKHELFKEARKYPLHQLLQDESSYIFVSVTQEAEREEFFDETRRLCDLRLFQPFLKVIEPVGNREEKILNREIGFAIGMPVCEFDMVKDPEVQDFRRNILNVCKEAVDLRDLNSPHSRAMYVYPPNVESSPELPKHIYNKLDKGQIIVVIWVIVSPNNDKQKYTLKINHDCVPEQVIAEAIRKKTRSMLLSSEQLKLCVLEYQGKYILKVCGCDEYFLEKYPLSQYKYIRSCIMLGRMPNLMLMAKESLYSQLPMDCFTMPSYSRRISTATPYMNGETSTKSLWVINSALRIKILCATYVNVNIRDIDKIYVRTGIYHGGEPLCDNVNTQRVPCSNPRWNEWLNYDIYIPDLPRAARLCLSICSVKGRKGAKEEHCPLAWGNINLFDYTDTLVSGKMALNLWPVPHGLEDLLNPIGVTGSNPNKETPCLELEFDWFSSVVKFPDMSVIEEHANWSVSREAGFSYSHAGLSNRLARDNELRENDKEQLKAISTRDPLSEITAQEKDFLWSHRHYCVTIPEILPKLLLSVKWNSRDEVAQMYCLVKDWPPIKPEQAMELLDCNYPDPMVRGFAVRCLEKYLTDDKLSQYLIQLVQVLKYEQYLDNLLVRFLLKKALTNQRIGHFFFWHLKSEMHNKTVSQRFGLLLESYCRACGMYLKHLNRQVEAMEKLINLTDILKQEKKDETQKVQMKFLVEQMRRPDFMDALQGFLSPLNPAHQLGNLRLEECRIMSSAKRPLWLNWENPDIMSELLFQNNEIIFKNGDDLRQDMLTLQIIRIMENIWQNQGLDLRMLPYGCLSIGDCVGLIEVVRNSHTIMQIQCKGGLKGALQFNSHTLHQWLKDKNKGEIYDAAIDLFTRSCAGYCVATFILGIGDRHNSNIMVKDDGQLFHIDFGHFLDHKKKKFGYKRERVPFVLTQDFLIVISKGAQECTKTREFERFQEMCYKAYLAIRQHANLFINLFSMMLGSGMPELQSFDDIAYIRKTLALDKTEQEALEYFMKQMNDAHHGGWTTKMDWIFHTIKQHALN

[8] = system: Phosphatidylinositol 4,5-bisphosphate 3-kinase catalytic subunit alpha isoform (Homo sapiens), P42336 [H1047Y]; test: Inhibition of PIK3CA H1047Y mutant at 1 uM
Sequence of Phosphatidylinositol 4,5-bisphosphate 3-kinase catalytic subunit alpha isoform (Homo sapiens), P42336 [H1047Y] (P42336 whole entry H1047Y, canonical isoform): as the sequence (P42336 whole entry E545A, canonical isoform) above, with A545E, H1047Y counted along it

[9] = target: Mitogen-activated protein kinase 14 (Homo sapiens) (UniProt Q16539); test: Inhibition of p38-alpha at 1 uM
Sequence of Mitogen-activated protein kinase 14 (Homo sapiens) (Q16539 whole entry): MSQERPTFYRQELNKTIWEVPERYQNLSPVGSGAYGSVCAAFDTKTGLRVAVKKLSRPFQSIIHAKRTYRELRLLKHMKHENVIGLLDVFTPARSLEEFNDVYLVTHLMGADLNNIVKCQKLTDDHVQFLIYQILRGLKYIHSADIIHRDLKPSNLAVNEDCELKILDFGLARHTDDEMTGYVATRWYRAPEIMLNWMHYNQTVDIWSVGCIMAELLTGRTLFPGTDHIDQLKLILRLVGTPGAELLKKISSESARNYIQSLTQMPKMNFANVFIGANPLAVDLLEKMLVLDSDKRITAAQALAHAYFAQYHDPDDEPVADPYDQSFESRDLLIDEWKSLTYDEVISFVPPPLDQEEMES

inhibition [1] | inhibition [2] | inhibition [3] | inhibition [4] | inhibition [5] | inhibition [6] | inhibition [7] | inhibition [8] | inhibition [9] | Structure (SMILES)
 |  | < 50% |  | < 50% | < 50% |  |  | < 50% | O=C(c1ccc(-c2cnc3c(c2)N(Cc2cc(Cl)ccc2C(F)(F)F)CCN3)cc1)N1CCCCC1
< 50% | < 50% | < 50% | < 50% | < 50% | < 50% | < 50% | < 50% | < 50% | CC(=O)N1CCN(c2cc(-c3cnc4c(c3)N(Cc3cc(Cl)ccc3C(F)(F)F)CCN4)ccn2)CC1
 |  | < 50% |  | < 50% | < 50% |  |  | < 50% | O=C(O)c1ccc(-c2cnc3c(c2)N(Cc2cc(Cl)ccc2C(F)(F)F)CCN3)cc1

Second part, the compound before the results:

Structure (SMILES) | inhibition [1] | inhibition [2] | inhibition [3] | inhibition [4] | inhibition [5] | inhibition [6] | inhibition [7] | inhibition [8] | inhibition [9]
CN1CCN(c2ccc(-c3cnc4c(c3)N(Cc3cc(Cl)ccc3Cl)CCN4)cn2)CC1 | < 50% | < 50% | < 50% | < 50% | < 50% | < 50% | < 50% | < 50% | < 50%
CN1CCN(c2ccc(-c3cnc4c(c3)N(Cc3cc(Cl)ccc3C(F)(F)F)CCN4)cn2)CC1 | < 50% | < 50% | < 50% | < 50% | < 50% | < 50% | < 50% | < 50% | < 50%
COC1CCN(C(=O)c2ccc(-c3cnc4c(c3)N(Cc3cc(Cl)ccc3C(F)(F)F)CCN4)cc2)CC1 |  |  |  |  | < 50% | < 50% |  |  | < 50%
FC(F)(F)c1ccc(Cl)cc1CN1CCNc2ncc(-c3ccnc(N4CCNCC4)c3)cc21 | < 50% | < 50% | < 50% | < 50% | < 50% | < 50% | < 50% | < 50% | < 50%
O=C(c1ccc(-c2cnc3c(c2)N(Cc2cc(Cl)ccc2C(F)(F)F)CCN3)cc1)N1CCC(N2CCCC2)CC1 |  |  | < 50% |  | < 50% | < 50% |  |  | < 50%
CN1CCN(c2ccc(-c3cnc4c(c3)N(Cc3c(F)ccc(F)c3Cl)CCN4)cn2)CC1 | < 50% | < 50% | < 50% | < 50% | < 50% | < 50% | < 50% | < 50% | < 50%
CN1CCN(c2ccc(-c3cnc4c(c3)N(Cc3cc(F)ccc3F)CCN4)cn2)CC1 | < 50% | < 50% | < 50% | < 50% | < 50% | < 50% | < 50% | < 50% | < 50%
